The nature of data set [1]: Ratio of drug level in tumor to liver in athymic NCr mouse xenografted with human OVCAR-3 cells at 180 uCi, ip administered 9 days after tumor implantation as six fractionated doses every 4 days measured after 1.5 hrs by gamma counting. The data set is classed as ADME, organism-based. To be noted: in vivo.
For data set [2], the system named is OVCAR-3. Description: Cytotoxicity against human OVCAR-3 cells expressing androgen receptor assessed as cell survival at 0.01 to 5 uCi/mL after 24 hrs. The data set is classed as functional.
Data set [3] in a line: Biodistribution in uterus of athymic NCr mouse xenografted with human OVCAR-3 cells assessed per gram of tissue at 1.12 uCi, ip after 72 hrs by gamma counting. Type of data set: ADME, organism-based. To be noted: in vivo.
A short description of data set [4]: Ratio of drug level in tumor to blood in athymic NCr mouse xenografted with human OVCAR-3 cells at 180 uCi, ip administered 9 days after tumor implantation as six fractionated doses every 4 days measured after 72 hrs by gamma counting. Type of data set: ADME, organism-based. To be noted: tumour.
For data set [5], the system named is OVCAR-3. Description: Cytotoxicity against human OVCAR-3 cells expressing androgen receptor at 5 uCi/mL after 24 hrs. Type of data set: functional.
Data set [6] can be described thus: Stability in rabbit serum assessed as half life at 10 to 20 uCi/mL by size-exclusion HPLC analysis. Type of data set: ADME, cell-free, Oryctolagus cuniculus. The method, boiled down: (§1)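 The compound was incubated with rabbit or human serum at ambient temperature, and aliquots were taken at 1, 5 and 24 h. Aliquots were run on size-exclusion HPLC (TSK3000; 0.1 M potassium phosphate/0.1 M Na2SO4, pH 6.8, then an acetonitrile gradient). Extracts were run on C18 reversed-phase HPLC (water/acetonitrile with 0.07% TFA). Half-lives came from a monoexponential fit.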

The nature of data set [7]: Ratio of drug level in tumor to uterus in athymic NCr mouse xenografted with human OVCAR-3 cells at 180 uCi, ip administered 9 days after tumor implantation as six fractionated doses every 4 days measured after 72 hrs by gamma counting. The data set is classed as ADME, organism-based. To be noted: in vivo.
The nature of data set [8]: Chemical stability in RPMI-1640 serum-free medium assessed as intact compound remaining at 12.2 uCi up to 6 hrs by HPLC analysis. Type of data set: physicochemical. To be noted: read-out: Stability.
The nature of data set [9]: Ratio of drug level in tumor to uterus in athymic NCr mouse xenografted with human OVCAR-3 cells at 180 uCi, ip administered 9 days after tumor implantation as six fractionated doses every 4 days measured after 24 hrs by gamma counting. The data set is classed as ADME, organism-based. To be noted: in vivo.
The next data set has as its system Serum. Description: Stability in human serum assessed as half life at 10 to 20 uCi/mL by reversed phase HPLC analysis. The data set is classed as ADME, cell-free. In a few lines:
as §1

In data set [10] the target is T1, Sex hormone-binding globulin (Oryctolagus cuniculus, UniProt P15196).
T1 sequence (P15196 whole entry): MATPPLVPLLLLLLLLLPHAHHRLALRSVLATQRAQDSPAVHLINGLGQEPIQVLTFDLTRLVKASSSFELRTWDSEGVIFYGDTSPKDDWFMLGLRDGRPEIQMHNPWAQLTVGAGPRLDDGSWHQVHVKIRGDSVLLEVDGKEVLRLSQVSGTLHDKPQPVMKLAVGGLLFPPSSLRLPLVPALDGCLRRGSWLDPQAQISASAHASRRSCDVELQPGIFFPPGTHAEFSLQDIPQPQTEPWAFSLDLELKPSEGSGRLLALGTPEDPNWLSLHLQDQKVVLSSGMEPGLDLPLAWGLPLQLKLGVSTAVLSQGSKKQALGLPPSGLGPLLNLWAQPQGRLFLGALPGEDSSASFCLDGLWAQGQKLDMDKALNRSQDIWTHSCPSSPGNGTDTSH
Description: Binding affinity to rabbit sex hormone binding globulin at 10 to 20 uCi/mL after 60 mins by size-exclusion HPLC analysis. The data set is classed as ADME. To be noted: 1 h. The method, boiled down:
(§2)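 Radioligand incubated 60 min in rabbit serum; size-exclusion HPLC as for SHBG binding (phosphate/Na2SO4 pH 6.8, then CH3CN gradient) for SHBG-bound peak, with extracts run on C18 for intact compound.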

Data set [11] addresses T1, Sex hormone-binding globulin. Nature of the data set: Binding affinity to rabbit sex hormone binding globulin assessed as intact compound remaining at 10 to 20 uCi/mL after 60 mins by size-exclusion HPLC analysis. Type of data set: ADME. To be noted: read-out: Stability. In a few lines:
as §2

Data set [12] relates to OVCAR-3. Nature of the data set: Stability in human OVCAR-3 cells expressing androgen receptor assessed as half life at 0.1 uCi/mL by silica gel instant thin layer chromatography. Type of data set: ADME, cell-based. The method, boiled down: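 Breakdown was followed with proliferating NIH:OVCAR-3 cells grown in complete RPMI-1640 medium. The distribution of radioactive products released into the culture medium (parent compound, 125IUdR and its 3′-succinate) was measured over time. Half-life was estimated from the time course.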

For data set [13], the target named is T1, Sex hormone-binding globulin. Description: Binding affinity to rabbit sex hormone binding globulin at 10 to 20 uCi/mL after 60 mins by reversed phase HPLC analysis. To be noted: 1 h. The data set is classed as ADME.
Data set [14] has as its system OVCAR-3. Description: Antitumor activity against human OVCAR-3 cells xenografted in athymic NCr mouse assessed as reduction of tumor size in peritoneum at 180 uCi, ip administered 9 days after tumor implantation as six fractionated doses every 4 days measured after 2 weeks of last dose by gamma counting. Also noted: scale not given: the % may be the effect or the level left. Type of data set: functional. In a few lines:
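OVCAR-3 ip xenografts in athymic mice; six fractionated ip doses every 4 days, total 180 μCi/mouse, with PBS or vehicle ip controls. Nonadherent tumor cells recovered by peritoneal lavage at necropsy, counted and pellet-weighed.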

Data set [15] in a line: Biodistribution in uterus of athymic NCr mouse xenografted with human OVCAR-3 cells assessed per gram of tissue at an average 39.5 uCi/dose, ip administered 9 days after tumor implantation as six fractionated doses every 4 days measured after 2 weeks of last dose by gamma counting. Type of data set: ADME, organism-based. The following applies: in vivo, 336 h. In a few lines:
(§3)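 OVCAR-3-bearing and healthy athymic mice given fractionated ip doses on the six-dose every-4-days schedule; tissues, tumor and lavaged cells γ-counted at necropsy, %ID/g; DNA-bound 125I in cells measured as cpm/cell.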

In a further data set the test system is Liver. Nature of the data set: Biodistribution in liver of athymic NCr mouse xenografted with human OVCAR-3 cells assessed per gram of tissue at an average 39.5 uCi/dose, ip administered 9 days after tumor implantation as six fractionated doses every 4 days measured after 2 weeks of last dose by gamma counting. Type of data set: ADME, organism-based. The following applies: in vivo, 336 h. The method, boiled down:
as §3

A further data set concerns Heart. Description: Biodistribution in heart of athymic NCr mouse xenografted with human OVCAR-3 cells assessed per gram of tissue at an average 39.5 uCi/dose, ip administered 9 days after tumor implantation as six fractionated doses every 4 days measured after 2 weeks of last dose by gamma counting. Type of data set: ADME, organism-based. To be noted: in vivo, 336 h. In a few lines: as §3

Data set [16] can be described thus: Biodistribution in large intestine of athymic NCr mouse xenografted with human OVCAR-3 cells assessed per gram of tissue at an average 39.5 uCi/dose, ip administered 9 days after tumor implantation as six fractionated doses every 4 days measured after 2 weeks of last dose by gamma counting. Type of data set: ADME, organism-based. To be noted: in vivo, 336 h. The method, boiled down: as §3

Another data set relates to Spleen. Description: Biodistribution in spleen of athymic NCr mouse xenografted with human OVCAR-3 cells assessed per gram of tissue at an average 39.5 uCi/dose, ip administered 9 days after tumor implantation as six fractionated doses every 4 days measured after 2 weeks of last dose by gamma counting. The data set is classed as ADME, organism-based. The following applies: in vivo, 336 h. The method, boiled down:
as §3

A further data set relates to LNCaP. Description: Cytotoxicity against human LNCAP cells expressing androgen receptor assessed as drug level required to reduce viable cell count to 37% after 48 hrs. The data set is classed as functional. The method, boiled down: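 LNCaP human prostate cancer cells were grown for 48 h with the 125I-labelled compound in the medium, and cell survival was then determined. D37 was expressed as the extracellular concentration in μCi/mL.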

Data set [17] concerns OVCAR-3. Description: Antitumor activity against human OVCAR-3 cells xenografted in athymic NCr mouse assessed as tumor burden in peritoneum at 0.25 mCi, ip administered 31 days after tumor implantation as single bolus dose measured 55 days after implantation by gamma counting in presence of SHBG (Rvb= 4.1 +/- 0.6 g). Type of data set: functional.

Structures are written as SMILES.

Consider two compounds from ChEMBL document CHEMBL1155242, “Radiolabeled 5-iodo-3'-O-(17beta-succinyl-5alpha-androstan-3-one)-2'-deoxyuridine and its 5'-monophosphate for imaging and therapy of androgen receptor-positive cancers: synthesis and biological evaluation” (J Med Chem, 2009).

Take `C[C@]12CCC(=O)C[C@@H]1CC[C@@H]1[C@@H]2CC[C@]2(C)[C@@H](OC(=O)CCC(=O)O[C@H]3C[C@H](n4cc([125I])c(=O)[nH]c4=O)O[C@@H]3CO)CC[C@@H]12`: the Ratio in data set [1] is on record as 1.4; in data set [4], 42.2; in data set [7], 7.4; in data set [9] it was 29.9. The Survival in the data set on OVCAR-3 [2] amounted to 95%. The Drug uptake in [3] is 1 %ID. For the same compound, the Activity was 20% with OVCAR-3 [5], “Active” in data set [10], “Active” in data set [13] and 70% with OVCAR-3 [14]. In addition, the values for the t1/2 (in data set [6]; in the data set on Serum; in the data set with OVCAR-3 [12]) were 5.7 h, 14.7 h and 3.2 h, respectively. The remaining at 6 h, 12.2 uCi in data set [8] was found to be 90%. The remaining at 1 h in [11] was greater than 84%.

On to `C[C@]12CCC(=O)C[C@@H]1CC[C@@H]1[C@@H]2CC[C@]2(C)[C@@H](OC(=O)CCC(=O)O[C@H]3C[C@H](n4cc([125I])c(=O)[nH]c4=O)O[C@@H]3COP(=O)(O)O)CC[C@@H]12`, for which the Drug uptake is listed as 0.027 %ID in data set [15]; 0.017 %ID in the data set on Liver; 0.003 %ID with Heart; 0.008 %ID in data set [16]; 0.043 %ID in the data set with Spleen. Also, the figures for the Activity in the data set with LNCaP and in the data set on OVCAR-3 [17] were 1.7 uCi/ml and 3.1 g, respectively.
